Activity calls are given as the source filed them. No cut-off for these calls is given here.
Tests used:
[1] = Selectivity for human CB1 receptor over 5HT receptor
[2] = Selectivity for human CB1 receptor over sigma receptor
[3] = species: Homo sapiens; assay: Selectivity for human CB1 receptor over human vanilloid V2 receptor
[4] = species: Homo sapiens; assay: Selectivity for human CB1 receptor over human NET
[5] = species: Homo sapiens; assay: Selectivity for human CB1 receptor over human bradykinin B1 receptor
[6] = tested on: Rattus norvegicus; assay: Reduction in body fat in po dosed diet-induced obesity Sprague-Dawley rat model; format: functional, organism-based
Summary of the method: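 Sprague-Dawley rats fed HFD from 3 weeks of age for 10 weeks; high responders (body weight exceeding chow controls by >2 SD) grouped n = 9. After 3 days gavage adaptation, daily oral dosing at 5:00 p.m. for 2 weeks in 7.5% gelatine/0.62% NaCl in water, 2 mL/kg. Fat and lean mass by MRI before and at end of treatment.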

[7] = species: Homo sapiens; assay: Selectivity for human CB1 receptor over human adenosine A1 receptor
[8] = Selectivity for human CB1 receptor over adrenergic alpha-2 receptor
[9] = species: Homo sapiens; assay: Selectivity for human CB1 receptor over human AT1 receptor
[10] = species: Homo sapiens; assay: Selectivity for human CB1 receptor over human AT2 receptor
[11] = species: Homo sapiens; assay: Selectivity for human CB1 receptor over human dopamine D4.4 receptor
[12] = Selectivity for human CB1 receptor over GABA receptor
[13] = Selectivity for human CB1 receptor over histamine H3 receptor
[14] = Selectivity for human CB1 receptor over peripheral imidazoline I1 receptor
[15] = species: Homo sapiens; assay: Selectivity for human CB1 receptor over human NK1 receptor
[16] = Selectivity for human CB1 receptor over neuropeptide Y receptor
[17] = biological target: Cannabinoid receptor 1 (Homo sapiens, UniProt P21554); assay: biochemical; format: cell-based, HEK293
Cannabinoid receptor 1, sequence (P21554 whole entry): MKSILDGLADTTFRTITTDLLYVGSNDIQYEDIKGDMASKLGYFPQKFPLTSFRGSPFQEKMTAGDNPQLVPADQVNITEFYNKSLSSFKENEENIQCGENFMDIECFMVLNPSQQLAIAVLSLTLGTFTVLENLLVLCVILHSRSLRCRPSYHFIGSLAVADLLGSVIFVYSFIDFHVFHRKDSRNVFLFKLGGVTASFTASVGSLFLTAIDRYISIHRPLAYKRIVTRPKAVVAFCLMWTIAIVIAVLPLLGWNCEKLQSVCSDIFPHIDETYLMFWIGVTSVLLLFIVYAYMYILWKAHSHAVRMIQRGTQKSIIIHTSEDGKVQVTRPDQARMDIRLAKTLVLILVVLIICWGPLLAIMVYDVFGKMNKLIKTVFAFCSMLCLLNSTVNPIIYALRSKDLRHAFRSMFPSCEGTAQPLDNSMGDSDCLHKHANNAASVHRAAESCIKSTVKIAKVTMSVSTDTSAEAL

[18] = tested on: Liver microsomes; assay: Clearance in human liver microsomes; format: ADME, Microsome; settings: microsomes
Summary of the method: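 Test compound at 2 µM incubated with liver microsomes (0.5 mg protein/mL) in 50 mM potassium phosphate pH 7.4 at 37 °C. Reaction started with an NADPH-generating system (glucose-6-phosphate 3.2 mM, NADP 2.6 mM, MgCl2 6.5 mM). Six samples over 30 min, quenched in methanol with internal standard, then LC-MS/MS for substrate depletion. CLint taken from the first-order decay, normalized to protein.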

For `O=C(c1cc2c(cc1F)O[C@](c1ccc(F)cc1)(c1ccc(Cl)cc1Cl)O2)N1CCOCC1`, the Selectivity ratio [1] was 300, the Selectivity ratio [2] was 300 and the Selectivity ratio [3] was 300. For the same molecule, the Selectivity ratio [4] was 300, the Selectivity ratio [5] was 300 and the Activity [6] was “Active”. For the same molecule, the Selectivity ratio [7] was 300, the Selectivity ratio [8] was 300 and the Selectivity ratio [9] was 300. The Selectivity ratio [10] was 300, the Selectivity ratio [11] was 300 and the Selectivity ratio [12] was 300. The Selectivity ratio [13] was 300, the Selectivity ratio [14] was 300 and the Selectivity ratio [15] was 300. It also gave a Selectivity ratio [16] of 300, a Ki [17] of 3.3 nM and a clearance [18] of 11 µL/min/mg.

— ChEMBL document CHEMBL1142431, “Benzodioxoles: novel cannabinoid-1 receptor inverse agonists for the treatment of obesity” (J Med Chem, 2008)
